≈ marks a conversion by molar mass, not a printed value.

Test system in one data set: not listed separately
In words: Intrinsic clearance in human liver microsomes at 1 uM after 30 mins by LC-MS/MS analysis. It counts as ADME. Particulars: read-out: CLH. In short, it runs like this:
(§1)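 Compound was incubated with human or mouse liver microsomes (0.5 mg protein/mL) in 50 mM phosphate buffer, pH 7.4, with 1 mM NADPH at 37 °C for 30 min. The reaction was quenched with three volumes of acetonitrile and centrifuged. Remaining compound in the supernatant was measured by LC–MS/MS.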
In general terms: Microsomes from liver hold many membrane-bound enzymes, among them those of drug oxidation.
In the case of `CN1CCN(C(=O)c2ccc(N3CCc4c(-c5cnc(N)nc5)nc(N5CCOCC5)nc43)cn2)CC1`, the microsomal CLint at 1 µM turned out to be 13.4 µL/min/mg.

On to `CN1CCN(Cc2ccc(N3CCc4c(-c5cnc(N)nc5)nc(N5CCOCC5)nc43)cc2)CC1`, for which the microsomal CLint at 1 µM turned out to be 13.3 µL/min/mg.

Take `CN1CCN(C(=O)c2cccc(N3CCc4c(-c5cnc(N)nc5)nc(N5CCOCC5)nc43)c2)CC1`: the microsomal CLint at 1 µM was determined as 13.8 µL/min/mg.

Test system in a further data set: not listed separately
Briefly: Initial plasma concentration in BALB/c nu mouse at 10 mg/kg, iv by LC-MS/MS analysis.
Conditions: not given
It counts as ADME, organism-based. Summed up: (§2)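 Female BALB/c-nu mice (n = 2–3 per group) received test compounds as solutions at 10 mg/kg iv or 50 or 100 mg/kg po. Heparinized blood was drawn at 0.08, 0.25, 1, 2, 4, 7 and 24 h after iv dosing, and at 0.5, 1, 2, 4, 7 and 24 h after po dosing. Plasma was stored at −80 °C and assayed by LC–MS/MS. Parameters came from non-compartmental analysis.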
Consider `CN1CCN(Cc2ccc(N3CCc4c(-c5cnc(N)nc5)nc(N5CCOCC5)nc43)cc2)CC1`, for which the C0 is 3940 ng/mL.

For a further data set, the target named is Phosphatidylinositol 4,5-bisphosphate 3-kinase catalytic subunit alpha isoform (Homo sapiens, UniProt P42336). In words: Inhibition of PI3Kalpha (unknown origin) by adapta universal kinase assay.
Chain of Phosphatidylinositol 4,5-bisphosphate 3-kinase catalytic subunit alpha isoform (P42336 whole entry, canonical isoform): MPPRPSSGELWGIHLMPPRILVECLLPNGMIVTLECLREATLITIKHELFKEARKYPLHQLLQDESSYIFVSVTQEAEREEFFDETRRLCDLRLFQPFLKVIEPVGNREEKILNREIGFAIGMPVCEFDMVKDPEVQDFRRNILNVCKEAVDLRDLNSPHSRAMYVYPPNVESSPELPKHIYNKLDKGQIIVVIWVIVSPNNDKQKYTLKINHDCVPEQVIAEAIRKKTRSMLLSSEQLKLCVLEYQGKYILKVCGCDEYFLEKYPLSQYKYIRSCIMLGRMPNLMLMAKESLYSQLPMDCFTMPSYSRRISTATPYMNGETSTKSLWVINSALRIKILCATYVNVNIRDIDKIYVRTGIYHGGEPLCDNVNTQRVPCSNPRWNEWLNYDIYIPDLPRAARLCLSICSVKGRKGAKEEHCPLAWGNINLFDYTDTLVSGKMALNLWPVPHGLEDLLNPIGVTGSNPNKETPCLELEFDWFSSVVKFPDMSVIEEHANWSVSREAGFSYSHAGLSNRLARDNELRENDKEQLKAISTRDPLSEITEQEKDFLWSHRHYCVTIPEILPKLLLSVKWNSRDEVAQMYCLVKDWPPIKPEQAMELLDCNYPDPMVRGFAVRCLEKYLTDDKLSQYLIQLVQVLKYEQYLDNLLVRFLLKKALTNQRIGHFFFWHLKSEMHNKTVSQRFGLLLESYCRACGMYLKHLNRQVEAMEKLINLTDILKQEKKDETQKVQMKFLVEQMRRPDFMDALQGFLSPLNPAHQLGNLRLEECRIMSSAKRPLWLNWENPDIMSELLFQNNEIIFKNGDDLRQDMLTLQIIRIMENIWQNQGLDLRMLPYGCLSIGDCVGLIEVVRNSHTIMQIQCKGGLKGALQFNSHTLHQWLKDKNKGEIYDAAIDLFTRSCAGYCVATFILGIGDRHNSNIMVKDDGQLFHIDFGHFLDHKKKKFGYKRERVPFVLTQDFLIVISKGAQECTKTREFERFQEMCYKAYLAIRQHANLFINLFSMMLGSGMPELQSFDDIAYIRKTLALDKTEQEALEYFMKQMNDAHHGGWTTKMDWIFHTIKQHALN
Conditions: not given
Summed up:
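Recombinant PI3Kα (p110α/p85α) was tested in the Adapta Universal Kinase Assay using PIP2:PS lipid kinase substrate.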
Take `CN1CCN(C(=O)c2ccc(N3CCc4c(-c5cnc(N)nc5)nc(N5CCOCC5)nc43)cn2)CC1`: the 50% inhibitory concentration (IC50) came to 25 nM.

`CN1CCN(C(=O)c2cccc(N3CCc4c(-c5cnc(N)nc5)nc(N5CCOCC5)nc43)c2)CC1` yielded an IC50 of 120 nM.

Test system in the next data set: not listed separately
In words: Oral bioavailability in BALB/c nu mouse at 50 mg/kg by LC-MS/MS analysis. Particulars: in vivo. It counts as ADME, organism-based. In short, it runs like this:
as §2
In the case of `CN1CCN(Cc2ccc(N3CCc4c(-c5cnc(N)nc5)nc(N5CCOCC5)nc43)cc2)CC1`, the bioavailability came to 61%.

Test system in the next data set: not listed separately
In words: AUC (infinity) in BALB/c nu mouse at 10 mg/kg, iv by LC-MS/MS analysis. It counts as ADME, organism-based. Set-up: dose 10 mg/kg, time infinity, route intravenous. To be noted: in vivo. Summed up: as §2
For `CN1CCN(Cc2ccc(N3CCc4c(-c5cnc(N)nc5)nc(N5CCOCC5)nc43)cc2)CC1`, the AUC(0-inf) came to 4400 ng·h/mL.

Test system in the next data set: not listed separately
In words: Half life in BALB/c nu mouse at 10 mg/kg, iv by LC-MS/MS analysis. It counts as ADME, organism-based. To be noted: in vivo. Summed up:
as §2
With `CN1CCN(Cc2ccc(N3CCc4c(-c5cnc(N)nc5)nc(N5CCOCC5)nc43)cc2)CC1`, the half-life was 5.03 h.

Test system in another data set: not listed separately
In words: Half life in cynomolgus monkey at 5 mg/kg, iv by LC-MS/MS analysis. To be noted: in vivo. It counts as ADME, organism-based, Macaca fascicularis. In short, it runs like this: (§3)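 Male cynomolgus monkeys (n = 2–3 per group; some groups n = 1) were dosed with solutions at 2.5 or 5 mg/kg iv or […]. Heparinized blood was sampled at 0.08–24 h after iv dosing and at 0.5–24 h after po dosing. Plasma was kept at −80 °C and quantified by LC–MS/MS. Non-compartmental analysis gave the PK parameters.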
In turn, `CN1CCN(Cc2ccc(N3CCc4c(-c5cnc(N)nc5)nc(N5CCOCC5)nc43)cc2)CC1` showed a half-life of 10.5 h.

Test system in the next data set: not listed separately
In words: Clearance in BALB/c nu mouse at 10 mg/kg, iv by LC-MS/MS analysis. It counts as ADME, organism-based. Particulars: in vivo. Summed up:
as §2
For the compound `CN1CCN(Cc2ccc(N3CCc4c(-c5cnc(N)nc5)nc(N5CCOCC5)nc43)cc2)CC1`, the clearance turned out to be 38 mL/min/kg.

Test system in a further data set: not listed separately
In words: Oral bioavailability in cynomolgus monkey at 10 mg/kg by LC-MS/MS analysis. It counts as ADME, organism-based, Macaca fascicularis. To be noted: in vivo. Summed up:
as §3
In turn, `CN1CCN(Cc2ccc(N3CCc4c(-c5cnc(N)nc5)nc(N5CCOCC5)nc43)cc2)CC1` returned a bioavailability of 21%.

Test system in another data set: not listed separately
In words: AUC (0 to t) in cynomolgus monkey at 10 mg/kg, po by LC-MS/MS analysis. It counts as ADME, organism-based, Macaca fascicularis. To be noted: in vivo. In short, it runs like this: as §3
For `CN1CCN(Cc2ccc(N3CCc4c(-c5cnc(N)nc5)nc(N5CCOCC5)nc43)cc2)CC1`, the AUC(0-t) turned out to be 1080 ng·h/mL.

Test system in the next data set: not listed separately
Briefly: Solubility in fasted state simulated intestinal fluid. It counts as ADME.
Conditions: not given
Summed up: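 A 4 mM or 1 mM DMSO sample aliquot was freeze-dried to remove DMSO, then taken up in FaSSIF, pH 6.5 (sodium taurocholate, lecithin, KH₂PO₄, KCl, NaOH). The mixture was sonicated 10 min, shaken 2 h, centrifuged 10 min and filtered. Filtrate concentration was determined by HPLC-UV against a calibration curve.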
In turn, `CN1CCN(C(=O)c2ccc(N3CCc4c(-c5cnc(N)nc5)nc(N5CCOCC5)nc43)cn2)CC1` had a solubility of 29 µg/mL (≈ 57.7 µM).

`CN1CCN(Cc2ccc(N3CCc4c(-c5cnc(N)nc5)nc(N5CCOCC5)nc43)cc2)CC1` came in with a solubility of 153 µg/mL (≈ 314 µM).

As for `CN1CCN(C(=O)c2cccc(N3CCc4c(-c5cnc(N)nc5)nc(N5CCOCC5)nc43)c2)CC1`, the solubility was 454 µg/mL (≈ 905 µM).

Test system in a further data set: not listed separately
Briefly: AUC (infinity) in cynomolgus monkey at 5 mg/kg, iv by LC-MS/MS analysis. It counts as ADME, organism-based, Macaca fascicularis. Set-up: dose 5 mg/kg, route intravenous, time infinity. Particulars: in vivo. In short, it runs like this:
as §3
With `CN1CCN(Cc2ccc(N3CCc4c(-c5cnc(N)nc5)nc(N5CCOCC5)nc43)cc2)CC1`, the area under the curve AUC(0-inf) turned out to be 2540 ng·h/mL.

Test system in a further data set: not listed separately
Briefly: Clearance in cynomolgus monkey at 5 mg/kg, iv by LC-MS/MS analysis. To be noted: in vivo. It counts as ADME, organism-based, Macaca fascicularis. Summed up:
as §3
With `CN1CCN(Cc2ccc(N3CCc4c(-c5cnc(N)nc5)nc(N5CCOCC5)nc43)cc2)CC1`, the clearance came out at 33.9 mL/min/kg.

Test system in a further data set: not listed separately
Briefly: Permeability of the compound by PAMPA method. It counts as ADME. To be noted: read-out: permeability. Summed up:
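PAMPA: a 10 mM DMSO stock was diluted into donor buffer, checked for precipitation and filtered. The filter plate was coated with phospholipid, and the acceptor buffer was 0.05 M MOPSO, pH 6.5. Donor and acceptor concentrations were measured after incubation, and Pe (10⁻⁶ cm/s) was calculated from donor volume, film area, initial donor concentration and acceptor accumulation over time.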
In general terms: The PAMPA barrier holds no transporters, so it reflects passive diffusion.
For the compound `CN1CCN(C(=O)c2ccc(N3CCc4c(-c5cnc(N)nc5)nc(N5CCOCC5)nc43)cn2)CC1`, the Papp worked out at 1.64 ×10⁻⁶ cm/s.

Consider `CN1CCN(Cc2ccc(N3CCc4c(-c5cnc(N)nc5)nc(N5CCOCC5)nc43)cc2)CC1`, for which the Papp came to 0.92 ×10⁻⁶ cm/s.

Turning to `CN1CCN(C(=O)c2cccc(N3CCc4c(-c5cnc(N)nc5)nc(N5CCOCC5)nc43)c2)CC1`, the Papp worked out at 1.79 ×10⁻⁶ cm/s.

Test system in the next data set: not listed separately
Briefly: AUC (0 to t) in BALB/c nu mouse at 50 mg/kg, po by LC-MS/MS analysis. It counts as ADME, organism-based. Particulars: in vivo. Summed up: as §2
Compound `CN1CCN(C(=O)c2ccc(N3CCc4c(-c5cnc(N)nc5)nc(N5CCOCC5)nc43)cn2)CC1` showed an area under the curve AUC(0-t) of 1650 ng·h/mL.

With `CN1CCN(Cc2ccc(N3CCc4c(-c5cnc(N)nc5)nc(N5CCOCC5)nc43)cc2)CC1`, the exposure AUC(0-t) was 13400 ng·h/mL.

`CN1CCN(C(=O)c2cccc(N3CCc4c(-c5cnc(N)nc5)nc(N5CCOCC5)nc43)c2)CC1` had an exposure AUC(0-t) of 4030 ng·h/mL.

Test system in another data set: not listed separately
Briefly: Cmax in cynomolgus monkey at 10 mg/kg, po by LC-MS/MS analysis. It counts as ADME, organism-based, Macaca fascicularis. Particulars: in vivo. Set-up: dose 10 mg/kg, route oral. Summed up: as §3
Consider `CN1CCN(Cc2ccc(N3CCc4c(-c5cnc(N)nc5)nc(N5CCOCC5)nc43)cc2)CC1`, for which the Cmax amounted to 95.9 ng/mL.

Test system in another data set: not listed separately
In words: Cmax in BALB/c nu mouse at 50 mg/kg, po by LC-MS/MS analysis. It counts as ADME, organism-based. Also noted: dose 50 mg/kg, route oral. Particulars: in vivo. In short, it runs like this:
as §2
Regarding `CN1CCN(C(=O)c2ccc(N3CCc4c(-c5cnc(N)nc5)nc(N5CCOCC5)nc43)cn2)CC1`, the concentration peaked (Cmax) at 326 ng/mL.

The compound `CN1CCN(Cc2ccc(N3CCc4c(-c5cnc(N)nc5)nc(N5CCOCC5)nc43)cc2)CC1` showed a peak concentration (Cmax) of 1730 ng/mL.

`CN1CCN(C(=O)c2cccc(N3CCc4c(-c5cnc(N)nc5)nc(N5CCOCC5)nc43)c2)CC1` showed a Cmax of 1500 ng/mL.

Test system in a further data set: not listed separately
Briefly: Intrinsic clearance in mouse liver microsomes at 1 uM after 30 mins by LC-MS/MS analysis. Particulars: read-out: CLH. It counts as ADME. Summed up:
as §1
Take `CN1CCN(C(=O)c2ccc(N3CCc4c(-c5cnc(N)nc5)nc(N5CCOCC5)nc43)cn2)CC1`: the microsomal CLint at 1 µM is 3.5 µL/min/mg.

As to `CN1CCN(Cc2ccc(N3CCc4c(-c5cnc(N)nc5)nc(N5CCOCC5)nc43)cc2)CC1`, the microsomal CLint at 1 µM was 13.3 µL/min/mg.

For `CN1CCN(C(=O)c2cccc(N3CCc4c(-c5cnc(N)nc5)nc(N5CCOCC5)nc43)c2)CC1`, the microsomal CLint at 1 µM worked out at 6.2 µL/min/mg.

Test system in another data set: not listed separately
In words: Initial plasma concentration in cynomolgus monkey at 5 mg/kg, iv by LC-MS/MS analysis.
Conditions: not given
It counts as ADME, organism-based, Macaca fascicularis. Summed up:
as §3
`CN1CCN(Cc2ccc(N3CCc4c(-c5cnc(N)nc5)nc(N5CCOCC5)nc43)cc2)CC1` showed a C0 of 430 ng/mL.

The term IC50 denotes the point on the concentration scale where inhibition reaches its midpoint. As usually defined, the bioavailability is dose-corrected exposure relative to a reference, in per cent. The AUC(0-inf) is total exposure, with the tail of the curve extrapolated. What is called half-life is how long it takes for the measured level to halve. A word on the clearance: it is a measure of how efficiently the substance is removed, as volume per time. What is called AUC(0-t) is exposure summed from dosing to a finite time, without extrapolation to infinity. Usually solubility stands for the dissolved amount per volume that the medium holds. The term Cmax denotes the maximum level reached in the sampled fluid or tissue.

(Values after ChEMBL document CHEMBL3734662, “Modification of a dihydropyrrolopyrimidine phosphoinositide 3-kinase (PI3K) inhibitor to improve oral bioavailability” (Bioorg Med Chem, 2015).)
